Assays:
[1] = system: MCF-7 cells; assay: ROS determination; assay type: cell-based; conditions: MCF-7, IC50 dose, 5–6 h
Summary of the method: (§1)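 MCF-7 and A549 cells were treated with test compound or DMSO vehicle for 5–6 h. They were then loaded with 10 μM H2DCFDA for 30 min, trypsinized, and washed twice with PBS. Total ROS was measured by flow cytometry.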

[2] = biological target: T1, CDK6 (Homo sapiens, UniProt Q00534); assay: Fluorescence quenching binding studies with CDK6; conditions: for Kq (bimolecular quenching rate constant): Kq=Ksv/τ0; for ΔG: van't Hoff; for Kd: K (binding constant, modified Stern–Volmer)
[3] = system: CDK6 expression in A549 cells; assay: CDK6 protein expression; assay type: cell-based, human; conditions: A549, IC50 dose
Summary of the method: (§2)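 MCF-7 and A549 cells were treated with test compound or vehicle for a stipulated time, then harvested by trypsinization. They were lysed in RIPA buffer and protein was quantified by BCA. CDK6 was detected by Western blot with anti-CDK6 antibody, and band intensity was normalized to β-actin loading control.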

[4] = biological target: T1, CDK6; assay: Isothermal titration calorimetry with CDK6; conditions: ITC, 25 °C, one binding site model
Summary of the method: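 Recombinant CDK6 was expressed from pET28a+ in E. coli Codon+ cells (IPTG induction at 18 °C) and purified on Ni-NTA. Protein was dialysed against 25 mM Tris, 200 mM MgCl2, with ligand dissolved in the same buffer and 1% v/v DMSO added to protein. At 25 °C, 500 μM test compound in the syringe was titrated into 15 μM CDK6. Buffer-titration heats were subtracted before fitting n, ΔH and Ka.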

[5] = system: MCF-7 cells; assay: Cell viability MTT assay, MCF-7; assay type: cell-based; conditions: Homo sapiens, MCF7, 72 h, read-out: IC50, cell viability
Summary of the method: (§3)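 Cells were seeded at 5000–5500/well in 96-well plates and exposed to test compound (0–250 μM) for 72 h. MTT (from 5 mg/mL stock in PBS, pH 7.4) was added for 4–5 h. Formazan was dissolved in DMSO and OD read at 570 nm, then converted to % viability. Data are mean ±SD, n = 3.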

[6] = system: A549 cells; assay: Colony formation assay, A549; assay type: cell-based, human; conditions: A549, IC50 concentration, 8–10 days
Summary of the method: (§4)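 MCF-7 or A549 cells were plated at about 1000–1500 cells/well in 6-well plates. They were treated with test compound for 8–10 days at 37 °C, 5% CO2, with DMSO as vehicle control. Colonies were fixed with 100% methanol, stained with crystal violet, and counted by image analysis relative to vehicle.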

[7] = system: MCF-7 cells; assay: Colony formation assay, MCF-7; assay type: cell-based; conditions: MCF-7, IC50 concentration, 8–10 days
Summary of the method: as §4

[8] = biological target: T1, CDK6; assay: Kinase inhibition; assay type: biochemical
Summary of the method: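 Purified recombinant CDK6 (pET28a+, E. coli Codon+ expression, Ni-NTA) at 1 μM was incubated with 50 μM fresh ATP and increasing test compound (0–10 μM) for 1 h at 25 °C. Malachite green stopped the reaction, with colour developed 15–20 min at room temperature.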

[9] = system: A549 cells; assay: ROS determination; assay type: cell-based, human; conditions: A549, IC50 dose, 5–6 h
Summary of the method: as §1

[10] = system: CDK6 expression in MCF-7 cells; assay: CDK6 protein expression; assay type: cell-based; conditions: MCF-7, IC50 dose
Summary of the method: as §2

[11] = system: A549 cells; assay: Cell viability MTT assay, A549; assay type: cell-based; conditions: Homo sapiens, A549, 72 h, read-out: IC50, cell viability
Summary of the method: as §3

[12] = system: MCF-7 cells; assay: Annexin-V/PI staining apoptosis, MCF-7; assay type: cell-based; conditions: MCF-7, IC50 concentration, 48 h
Summary of the method: (§5)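 MCF-7 and A549 cells were treated with test compound or vehicle for 48 h, then harvested. They were stained with annexin-V/PI and analysed by flow cytometry to quantify apoptotic cells.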

[13] = system: A549 cells; assay: Annexin-V/PI staining apoptosis, A549; assay type: cell-based, human; conditions: A549, IC50 concentration, 48 h
Summary of the method: as §5

[14] = van't Hoff plot over 15, 25, 30 °C, same value printed at each temperature

T1 sequence (Q00534 whole entry): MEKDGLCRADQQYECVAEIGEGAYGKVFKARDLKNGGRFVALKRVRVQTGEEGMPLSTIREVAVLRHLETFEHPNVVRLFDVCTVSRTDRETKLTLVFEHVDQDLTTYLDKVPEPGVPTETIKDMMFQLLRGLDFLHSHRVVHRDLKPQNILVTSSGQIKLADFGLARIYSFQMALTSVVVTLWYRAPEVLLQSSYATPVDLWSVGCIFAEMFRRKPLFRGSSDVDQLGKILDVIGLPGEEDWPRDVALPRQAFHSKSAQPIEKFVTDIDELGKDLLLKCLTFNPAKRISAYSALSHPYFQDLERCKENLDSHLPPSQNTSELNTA

O=c1c(O)c(-c2ccc(O)c(O)c2)oc2cc(O)cc(O)c12 [quercetin]
effect on ROS production [1]: decreases the production of ROS
Ksv (Stern–Volmer constant) ([2]; 15 °C): 16.3 10^4 M^–1
n (number of binding sites) ([2]; 15 °C): 1.35
Kq (bimolecular quenching rate constant) ([2]; 15 °C): 6.03 10^13 M^–1 s^–1
ΔG ([2]; 15 °C): –9.400 kcal mol^–1
Ksv (Stern–Volmer constant) ([2]; 25 °C): 13.6 10^4 M^–1
TΔS ([2]; 25 °C): 2.46 kcal mol^–1
n (number of binding sites) ([2]; 25 °C): 1.33
Kq (bimolecular quenching rate constant) ([2]; 25 °C): 5.03 10^13 M^–1 s^–1
ΔG ([2]; 25 °C): –9.482 kcal mol^–1
Ksv (Stern–Volmer constant) ([2]; 30 °C): 12.2 10^4 M^–1
TΔS ([2]; 30 °C): 2.50 kcal mol^–1
n (number of binding sites) ([2]; 30 °C): 1.33
Kq (bimolecular quenching rate constant) ([2]; 30 °C): 4.51 10^13 M^–1 s^–1
ΔG ([2]; 30 °C): –9.524 kcal mol^–1
Kd ([2]; 15 °C): 0.0769 µM
Kd ([2]; 25 °C): 0.104 µM
Kd ([2]; 30 °C): 0.143 µM
ΔH [2, 14]: –7.019 kcal mol^–1
ΔS [2, 14]: 8.267 cal mol^–1 K^–1
effect on CDK6 expression [3]: decreases the CDK6 expression
ΔH [4]: -112 ± 0.457 kcal/mol
ΔS [4]: −351 cal/mol/deg
IC50 [5]: 41.8 ± 2.21 µM
effect on colonization (colony formation) [6]: significantly decreases the colonization
effect on colonization (colony formation) [7]: significantly decreases the colonization
IC50 [8]: 5.89 µM
effect on ROS production [9]: decreases the production of ROS
effect on CDK6 expression [10]: decreases the CDK6 expression
IC50 [11]: 52.4 ± 2.44 µM
cells in which apoptosis is induced [12]: ~21.10%
cells in which apoptosis is induced [13]: ~16.22%
